The source made the active and inactive calls. No cut-off for these calls is given here.
Legend:
[1] = biological target: T1, Matrilysin (Homo sapiens) (UniProt P09237); assay: Inhibition of human recombinant MMP-7 at 50 uM by fluorescence spectrophotometric analysis relative to control
T1 sequence (whole entry): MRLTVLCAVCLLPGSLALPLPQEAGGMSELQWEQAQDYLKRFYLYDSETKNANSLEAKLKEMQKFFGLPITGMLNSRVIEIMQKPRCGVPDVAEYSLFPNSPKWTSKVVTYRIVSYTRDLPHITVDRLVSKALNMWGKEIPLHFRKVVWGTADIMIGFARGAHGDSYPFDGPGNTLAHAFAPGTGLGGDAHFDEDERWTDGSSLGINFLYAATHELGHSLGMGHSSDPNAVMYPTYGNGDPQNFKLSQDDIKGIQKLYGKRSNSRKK

[2] = biological target: T2, Matrix metalloproteinase-9 (Homo sapiens, UniProt P14780); assay: Inhibition of human recombinant MMP-9 catalytic domain using MOCAcPLGLA2pr(Dnp)AR-NH2 as substrate by fluorescence spectrophotometric analysis
T2 sequence (P14780 whole entry, the tested form may be a part): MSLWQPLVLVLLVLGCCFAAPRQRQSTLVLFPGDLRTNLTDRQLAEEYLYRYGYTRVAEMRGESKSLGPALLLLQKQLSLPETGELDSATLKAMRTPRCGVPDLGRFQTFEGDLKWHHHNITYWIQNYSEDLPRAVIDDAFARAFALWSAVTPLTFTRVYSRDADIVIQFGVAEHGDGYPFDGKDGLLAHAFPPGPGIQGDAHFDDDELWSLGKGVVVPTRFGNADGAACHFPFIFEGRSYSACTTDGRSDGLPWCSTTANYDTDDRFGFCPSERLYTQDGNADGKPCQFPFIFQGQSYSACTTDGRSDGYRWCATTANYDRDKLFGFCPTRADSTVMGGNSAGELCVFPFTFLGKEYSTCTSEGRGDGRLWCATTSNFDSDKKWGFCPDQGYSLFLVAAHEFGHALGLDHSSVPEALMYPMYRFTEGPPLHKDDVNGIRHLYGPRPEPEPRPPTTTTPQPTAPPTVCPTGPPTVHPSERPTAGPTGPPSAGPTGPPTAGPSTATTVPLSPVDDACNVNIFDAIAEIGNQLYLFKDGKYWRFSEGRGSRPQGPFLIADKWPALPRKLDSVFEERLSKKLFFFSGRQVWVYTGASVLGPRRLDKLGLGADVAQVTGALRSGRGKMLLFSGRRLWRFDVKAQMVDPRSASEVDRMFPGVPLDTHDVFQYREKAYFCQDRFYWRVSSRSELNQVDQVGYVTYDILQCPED

[3] = biological target: MMP-2/MMP-9 (Homo sapiens) (UniProt P08253+P14780); assay: Selectivity ratio of Ki for human recombinant MMP-9 catalytic domain to Ki for human recombinant MMP-2
[4] = biological target: T3, Matrix metalloproteinase-14 (Homo sapiens, UniProt P50281); assay: Inhibition of human recombinant MMP-14 catalytic domain using MOCAcPLGLA2pr(Dnp)AR-NH2 as substrate by fluorescence spectrophotometric analysis
[5] = biological target: T4, Interstitial collagenase (Homo sapiens) (UniProt P03956); assay: Inhibition of human recombinant MMP-1 catalytic domain at 50 uM by fluorescence spectrophotometric analysis relative to control
T4 sequence (whole entry): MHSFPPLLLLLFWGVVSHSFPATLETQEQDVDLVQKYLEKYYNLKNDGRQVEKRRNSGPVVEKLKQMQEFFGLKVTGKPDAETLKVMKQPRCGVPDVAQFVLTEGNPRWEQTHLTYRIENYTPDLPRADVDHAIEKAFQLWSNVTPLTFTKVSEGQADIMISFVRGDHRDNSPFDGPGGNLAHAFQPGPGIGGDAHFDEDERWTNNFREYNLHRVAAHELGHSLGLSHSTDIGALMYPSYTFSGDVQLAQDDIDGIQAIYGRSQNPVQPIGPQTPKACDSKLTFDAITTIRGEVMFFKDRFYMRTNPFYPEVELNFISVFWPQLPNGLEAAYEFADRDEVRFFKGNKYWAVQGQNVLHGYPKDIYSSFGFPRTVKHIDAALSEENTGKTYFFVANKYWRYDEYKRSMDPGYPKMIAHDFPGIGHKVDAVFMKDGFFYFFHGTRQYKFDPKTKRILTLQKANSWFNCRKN

[6] = biological target: 72 kDa type IV collagenase (Homo sapiens, UniProt P08253); assay: Inhibition of human recombinant MMP-2 using MOCAcPLGLA2pr(Dnp)AR-NH2 as substrate by fluorescence spectrophotometric analysis
Sequence of 72 kDa type IV collagenase (P08253 whole entry, the tested form may be a part): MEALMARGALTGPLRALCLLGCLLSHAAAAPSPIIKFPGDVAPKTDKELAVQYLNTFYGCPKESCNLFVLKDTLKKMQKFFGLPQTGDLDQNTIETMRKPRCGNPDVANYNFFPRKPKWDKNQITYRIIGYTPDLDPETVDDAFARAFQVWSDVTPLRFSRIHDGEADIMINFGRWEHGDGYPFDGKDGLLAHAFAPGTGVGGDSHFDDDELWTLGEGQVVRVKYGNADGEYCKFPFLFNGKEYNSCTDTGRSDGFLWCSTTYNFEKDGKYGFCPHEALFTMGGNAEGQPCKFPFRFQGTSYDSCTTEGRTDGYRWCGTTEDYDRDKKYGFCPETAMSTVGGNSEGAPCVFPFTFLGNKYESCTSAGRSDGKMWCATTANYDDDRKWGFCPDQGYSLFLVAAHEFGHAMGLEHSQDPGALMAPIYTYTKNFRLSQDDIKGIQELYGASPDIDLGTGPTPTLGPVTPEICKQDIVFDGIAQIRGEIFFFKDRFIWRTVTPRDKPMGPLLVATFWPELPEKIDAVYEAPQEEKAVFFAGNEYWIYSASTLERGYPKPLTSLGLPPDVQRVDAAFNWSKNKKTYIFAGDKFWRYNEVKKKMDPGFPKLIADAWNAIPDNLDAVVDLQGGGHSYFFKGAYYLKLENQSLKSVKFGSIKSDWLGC

[7] = biological target: Stromelysin-1 (Homo sapiens) (UniProt P08254); assay: Inhibition of human recombinant MMP-3 catalytic domain at 50 uM by fluorescence spectrophotometric analysis relative to control
[8] = biological target: Stromelysin-1 (Homo sapiens) (UniProt P08254); assay: Inhibition of human recombinant MMP-3 catalytic domain at 30 uM by fluorescence spectrophotometric analysis relative to control
[9] = biological target: MMP-2/MMP-14 (Homo sapiens) (UniProt P50281+P08253); assay: Selectivity ratio of Ki for human recombinant MMP-14 catalytic domain to Ki for human recombinant MMP-2
[10] = biological target: T2, Matrix metalloproteinase-9; assay: Inhibition of human recombinant MMP-9 catalytic domain using MOCAcPLGLA2pr(Dnp)AR-NH2 as substrate at 50 uM by fluorescence spectrophotometric analysis relative to control
Homo sapiens = species on record: Homo sapiens; assay: Selectivity ratio of Ki for human recombinant MMP-8 catalytic domain to Ki for human recombinant MMP-2
[11] = biological target: T3, Matrix metalloproteinase-14; assay: Inhibition of human recombinant MMP-14 catalytic domain using MOCAcPLGLA2pr(Dnp)AR-NH2 as substrate at 50 uM by fluorescence spectrophotometric analysis relative to control
Brain [12] = assay: Drug uptake in C57Bl/6J mouse brain at 25 mg/kg, sc measured at 10 mins by reversed phase UPLC/ESI-MRM analysis; format: ADME, organism-based; set-up: dose 25 mg/kg, route subcutaneous; conditions: in vivo
Outline: (§1)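 Female C57Bl/6J mice (6–8 weeks, 16–19 g) received a single 100 µL sc dose equivalent to 25 mg/kg, in 10% DMSO/25% Tween 80/65% water or 80% propylene glycol/20% DMSO. Terminal heparinised vena cava blood gave plasma, and saline-perfused whole brain was taken; n = 3 per time point. Acetonitrile extracts with internal standard were run by UPLC/ESI-MRM against matrix calibration curves, linear 0.05–5 µM.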

Plasma [13] = assay: AUC (0 to infinity) in C57Bl/6J mouse plasma at 25 mg/kg, sc; format: ADME, organism-based; set-up: time infinity, dose 25 mg/kg, route subcutaneous; conditions: in vivo
Outline: (§2)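 Mice were dosed sc once at 25 mg/kg; plasma and perfused brain (n = 3 per time point) were quantified by UPLC/ESI-MRM. AUC0-last came from the mean concentration-time curve by the trapezoidal rule, and AUC0-∞ = AUC0-last + Clast/k. α and β half-lives came from linear regression on the linear portion of the concentration-time data, with t1/2 = ln2/k.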

[14] = Plasma concentration in C57Bl/6J mouse at 25 mg/kg, sc measured at 5 hrs by reversed phase UPLC/ESI-MRM analysis; format: ADME, organism-based; set-up: dose 25 mg/kg, route subcutaneous; outline: as §1
Brain [15] = assay: AUC (0 to infinity) in C57Bl/6J mouse brain at 25 mg/kg, sc; format: ADME, organism-based; set-up: time infinity, dose 25 mg/kg, route subcutaneous; conditions: in vivo; outline: as §2
Brain [16] = assay: Metabolic stability in C57Bl/6J mouse brain assessed as formation of ND-322 at 25 mg/kg, sc measured at 10 to 300 mins; format: ADME, organism-based; set-up: dose 25 mg/kg, route subcutaneous; conditions: in vivo; outline: as §1
Brain [17] = assay: Drug uptake in C57Bl/6J mouse brain measured per mg of tissue at 25 mg/kg, sc measured at 5 hrs by reversed phase UPLC/ESI-MRM analysis; format: ADME, organism-based; set-up: dose 25 mg/kg, route subcutaneous; conditions: in vivo; outline: as §1
Plasma [18] = assay: AUC (0 to last) in C57Bl/6J mouse plasma at 25 mg/kg, sc; format: ADME, organism-based; set-up: time 0 - last, dose 25 mg/kg, route subcutaneous; conditions: in vivo; outline: as §2
[19] = Ratio of AUC in brain to plasma in C57Bl/6J mouse at 25 mg/kg, sc; format: ADME, organism-based; set-up: dose 25 mg/kg, route subcutaneous; conditions: brain and plasma, read-out: Ratio AUC
Brain [20] = assay: AUC (0 to last) in C57Bl/6J mouse brain at 25 mg/kg, sc; format: ADME, organism-based; set-up: dose 25 mg/kg, route subcutaneous; conditions: in vivo; outline: as §2
Plasma [21] = assay: Plasma concentration in C57Bl/6J mouse at 25 mg/kg, sc measured at 10 mins by reversed phase UPLC/ESI-MRM analysis; format: ADME, organism-based; set-up: dose 25 mg/kg, route subcutaneous; conditions: in vivo; outline: as §1
Liver [22] = assay: Half life in rat liver S9 fraction at 10 uM by reversed-phase UPLC/ESI-MRM analysis; format: ADME, subcellular; conditions: s9, 10 µM
Outline: (§3)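 Male rat liver S9 (1.0 mg) with 0.5 mM NADPH and 10 µM compound (both final) in 50 mM potassium phosphate, pH 7.4, at 37 °C, sampled over time. Aliquots were stopped with acetonitrile containing internal standard, and the supernatant was run by UPLC/ESI-MRM. Half-lives used first-order kinetics on peak-area ratios to internal standard.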

[23] = Primary phase half life in C57Bl/6J mouse brain at 25 mg/kg, sc; format: ADME, organism-based; set-up: dose 25 mg/kg, route subcutaneous; conditions: read-out: alphat1/2; outline: as §2
Plasma [24] = assay: Metabolic stability in C57Bl/6J mouse plasma assessed as formation of ND-322 at 25 mg/kg, sc measured at 10 to 300 mins; format: ADME, organism-based; set-up: dose 25 mg/kg, route subcutaneous; conditions: in vivo; outline: as §1
Neutrophil collagenase = Neutrophil collagenase (Homo sapiens, UniProt P22894); assay: Inhibition of human recombinant MMP-8 catalytic domain using […] as substrate by fluorescence spectrophotometric analysis
Sequence of Neutrophil collagenase (P22894 whole entry, the tested form may be a part): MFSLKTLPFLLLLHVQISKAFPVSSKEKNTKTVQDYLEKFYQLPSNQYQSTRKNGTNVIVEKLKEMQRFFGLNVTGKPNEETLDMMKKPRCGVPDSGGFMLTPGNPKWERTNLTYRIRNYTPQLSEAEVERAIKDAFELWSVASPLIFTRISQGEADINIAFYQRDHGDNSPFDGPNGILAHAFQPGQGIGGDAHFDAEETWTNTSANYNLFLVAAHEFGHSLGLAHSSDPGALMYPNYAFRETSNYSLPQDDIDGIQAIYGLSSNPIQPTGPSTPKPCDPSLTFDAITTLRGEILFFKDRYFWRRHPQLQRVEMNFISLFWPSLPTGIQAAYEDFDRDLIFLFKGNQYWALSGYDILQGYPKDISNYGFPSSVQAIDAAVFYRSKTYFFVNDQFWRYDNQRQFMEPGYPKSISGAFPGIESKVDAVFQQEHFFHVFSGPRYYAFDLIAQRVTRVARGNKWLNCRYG

[25] = Primary phase half life in C57Bl/6J mouse plasma at 25 mg/kg, sc; format: ADME, organism-based; set-up: dose 25 mg/kg, route subcutaneous; conditions: read-out: alphat1/2; outline: as §2
Plasma [26] = assay: Elimination half life in C57Bl/6J mouse plasma at 25 mg/kg, sc; format: ADME, organism-based; set-up: dose 25 mg/kg, route subcutaneous; conditions: in vivo; outline: as §2
Brain [27] = assay: Elimination half life in C57Bl/6J mouse brain at 25 mg/kg, sc; format: ADME, organism-based; set-up: dose 25 mg/kg, route subcutaneous; conditions: in vivo; outline: as §2
Liver [28] = assay: Elimination half life in rat liver S9 fraction at 10 uM by reversed-phase UPLC/ESI-MRM analysis; format: ADME, subcellular; conditions: s9, 10 µM; outline: as §3
Liver [29] = assay: Primary phase half life in rat liver S9 fraction at 10 uM by reversed-phase UPLC/ESI-MRM analysis; format: ADME, subcellular; conditions: s9, 10 µM; outline: as §3

## CC(C)OC(=O)Oc1ccc(Oc2ccc(S(=O)(=O)CC3CS3)cc2)cc1 (stereo not drawn)
[1]
  inhibition: 13%
[2]
  Ki: 1300 nM
[3]
  Ratio Ki: 2
[4]
  Ki: 3000 nM
[5]
  inhibition: inactive
[6]
  Ki: 480 nM
[7]
  inhibition: 9%

## COC(=O)Oc1ccc(Oc2ccc(S(=O)(=O)CC3CS3)cc2)cc1 (stereo not drawn)
[1]
  inhibition: 11%
[2]
  Ki: 230 nM
[3]
  Ratio Ki: 2
[4]
  Ki: 2400 nM
[5]
  inhibition: 7%
[8]
  inhibition: 31%
[6]
  Ki: 160 nM

## CCCNC(=O)Nc1ccc(Oc2ccc(S(=O)(=O)CC3CS3)cc2)cc1 (stereo not drawn)
[1]
  inhibition: inactive
[9]
  Ratio Ki: 20
[3]
  Ratio Ki: 20
[5]
  inhibition: inactive
[10]
  inhibition: 7%
Homo sapiens
  Ratio Ki: 20
[6]
  Ki: 560 nM
[11]
  inhibition: 8%
[7]
  inhibition: 18%

## CNC(=O)Oc1ccc(Oc2ccc(S(=O)(=O)CC3CS3)cc2)cc1 (stereo not drawn)
[1]
  inhibition: 6%
[9]
  Ratio Ki: 20
[2]
  Ki: 10000 nM
[3]
  Ratio Ki: 20
[4]
  Ki: 12000 nM
[5]
  inhibition: 8%
Homo sapiens
  Ratio Ki: 20
[6]
  Ki: 390 nM
[7]
  inhibition: 30%

## CC(C)NC(=O)Oc1ccc(Oc2ccc(S(=O)(=O)CC3CS3)cc2)cc1 (stereo not drawn)
[1]
  inhibition: inactive
[9]
  Ratio Ki: 20
[3]
  Ratio Ki: 20
[5]
  inhibition: inactive
[10]
  inhibition: 22%
Homo sapiens
  Ratio Ki: 20
[6]
  Ki: 690 nM
[11]
  inhibition: 30%
[7]
  inhibition: 3%

## CC(C)NC(=O)Nc1ccc(Oc2ccc(S(=O)(=O)CC3CS3)cc2)cc1 (stereo not drawn)
[1]
  inhibition: 6%
[9]
  Ratio Ki: 20
[3]
  Ratio Ki: 20
[5]
  inhibition: inactive
[10]
  inhibition: 26%
Homo sapiens
  Ratio Ki: 20
[6]
  Ki: 420 nM
[11]
  inhibition: 37%
[7]
  inhibition: 4%

## CCNC(=O)Nc1ccc(Oc2ccc(S(=O)(=O)CC3CS3)cc2)cc1 (stereo not drawn)
Brain [12]
  Drug uptake: Active
Plasma [13]
  AUC: 187 µM·min
[1]
  inhibition: 7%
[9]
  Ratio Ki: 20
[14]
  concentration at 5 h: 70.4 nM
Brain [15]
  AUC: 13.8 pmol·min/mg
Brain [16]
  Stability: Stable
Brain [17]
  Drug uptake: 0.0133 pmol
Plasma [18]
  AUClast: 181 µM·min
[3]
  Ratio Ki: 20
[5]
  inhibition: inactive
[19]
  Kp: 0.0738
Brain [20]
  AUClast: 9.86 pmol·min/mg
Plasma [21]
  Drug uptake: Active
Liver [22]
  t1/2: 40.7 min
[23]
  half-life: 18.2 min
[10]
  inhibition: 28%
Plasma [24]
  Stability: Stable
Homo sapiens
  Ratio Ki: 20
[6]
  Ki: 440 nM
[11]
  inhibition: 17%
Neutrophil collagenase
  Ki: 17000 nM
[25]
  half-life: 8.38 min
Plasma [26]
  beta t1/2: 61.9 min
[7]
  inhibition: inactive
Brain [27]
  beta t1/2: 204 min

## Nc1ccc(Oc2ccc(S(=O)(=O)CC3CS3)cc2)cc1 (stereo not drawn)
Liver [28]
  beta t1/2: 59 min
Liver [29]
  alphat1/2: 14 min

— ChEMBL document CHEMBL2440018 (J Med Chem, 2013)
